From ChEMBL document CHEMBL4190280, “Topological pattern for the search of new active drugs against methicillin resistant Staphylococcus aureus” (2017) come the findings set out here.

For test [1], the system named is Staphylococcus aureus. Description: Antibacterial activity against methicillin-resistant Staphylococcus aureus subsp. aureus Rosenbach 1884. Type of test: functional. A digest of the protocol:
(§1)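 In vitro testing against MRSA by standard techniques, following the Spanish Society of Clinical Microbiology and Infectious Diseases (SEIMC) recommended protocol. MIC and MBC were determined, with concentrations compared in double (twofold) dilution steps.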

The test system of test [2] is Staphylococcus aureus. The test can be described thus: Bactericidal activity against methicillin-resistant Staphylococcus aureus subsp. aureus Rosenbach 1884. It counts as functional. The gist of the method: as §1

SMILES strings stand for the structures. Values after ≈ are worked out from the molar mass of the structure shown.

`O=C(O)c1cn(C2CC2)c2cc(Cl)c(F)cc2c1=O` showed an MIC against Staphylococcus aureus [1] of 32 µg/mL (≈ 114 µM). In the test on Staphylococcus aureus [2], this compound gave an MBC of 512 µg/mL (≈ 1820 µM).

The compound `O=C(O)c1cn(C2CC2)c2cc(F)c(F)cc2c1=O` showed an MIC against Staphylococcus aureus [1] of 64 µg/mL (≈ 241 µM). In the test on Staphylococcus aureus [2], the MBC is above 512 µg/mL.

With `COc1cc2c(cc1OC)CN(c1cc3c(cc1F)c(=O)c(C(=O)O)cn3C1CC1)CC2`, the MIC in the test with Staphylococcus aureus [1] stood at 1 µg/mL (≈ 2.28 µM). The same compound displayed an MBC in the test on Staphylococcus aureus [2] of 128 µg/mL (≈ 292 µM).

`CN(Cc1cccc2ccccc12)c1cc2c(cc1F)c(=O)c(C(=O)O)cn2C1CC1` displayed an MIC in the test with Staphylococcus aureus [1] of 1 µg/mL (≈ 2.4 µM). Moreover, the MBC against Staphylococcus aureus [2] turned out to be 128 µg/mL (≈ 307 µM).

For `Cc1nccn1-c1cc2c(cc1F)c(=O)c(C(=O)O)cn2C1CC1`, 32 µg/mL (≈ 97.8 µM) was the least that counted as inhibitory with Staphylococcus aureus [1] (MIC). In the test on Staphylococcus aureus [2], this compound registered an MBC above 512 µg/mL.

In the test on Staphylococcus aureus [1], `O=C(O)c1cn(C2CC2)c2cc(N3CCNCC3)c(F)cc2c1=O` [CIPROFLOXACIN] gave an MIC of 0.5 µg/mL (≈ 1.51 µM). The compound further displayed an MBC in the test with Staphylococcus aureus [2] of 256 µg/mL (≈ 773 µM).

Regarding `CC1(C)[C@H](C(=O)O[C@H](C#N)c2cccc(Oc3ccccc3)c2)[C@@H]1/C=C(\Cl)C(F)(F)F` [GAMMA-CYHALOTHRIN], in the test with Staphylococcus aureus [1], the MIC is above 512 µg/mL. Also, in the test with Staphylococcus aureus [2], the MBC is above 512 µg/mL.

On to `Nc1nnc(-c2cccc(Cl)c2Cl)c(N)n1` [LAMOTRIGINE], for which, in the test with Staphylococcus aureus [1], the MIC was above 512 µg/mL. The same compound displayed an MBC against Staphylococcus aureus [2] above 512 µg/mL.

The compound `CO[C@@]12[C@H](COC(N)=O)C3=C(C(=O)C(C)=C(N)C3=O)N1C[C@@H]1N[C@@H]12` [MITOMYCIN] registered an MIC against Staphylococcus aureus [1] of 0.5 µg/mL (≈ 1.5 µM). Besides, the MBC against Staphylococcus aureus [2] was 4 µg/mL (≈ 12 µM).

The term MIC denotes the smallest concentration in the dilution series that meets the test's criterion for growth inhibition. A lower MIC goes with a more susceptible organism. By MBC is commonly meant the smallest concentration meeting the test's criterion for killing. High values mean less potent killing, low ones more potent killing.
